Measurements from ChEMBL document CHEMBL3400028, “Evaluation of Aconitum diterpenoid alkaloids as antiproliferative agents” (2015).

Tests used:
Format in all cases: functional
A549 = assay: Antiproliferative activity against human A549 cells by sulforhodamine B assay
In short: (§1)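 Cells in RPMI 1640 (25 mM HEPES, 2 mM L-glutamine, 10% heat-inactivated FBS, antibiotics) at 37 °C, 5% CO2. Seeded at 3–5 × 10³/well with graded concentrations, paclitaxel as assay control, for 72 h. TCA-fixed, stained with 0.04% SRB, dye dissolved in 10 mM Tris, A515 read. GI50 is the concentration halving absorbance versus untreated cells; three or more experiments.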

KB = assay: Antiproliferative activity against human KB cells by sulforhodamine B assay; in short: as §1
[1] = Antiproliferative activity against multidrug-resistant P-gp expressing human KBVIN cells by sulforhodamine B assay
In short: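 Vincristine-resistant KB subline kept in 100 nM vincristine, then grown 7–10 days without it before testing. RPMI 1640 with 10% FBS, 37 °C, 5% CO2. 3–5 × 10³ cells/well exposed 72 h to a concentration series, paclitaxel as assay control. SRB staining after TCA fixation, A515 read. GI50 is the 50% absorbance reduction versus untreated cells; three or more experiments.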

[2] = Selectivity ratio of GI50 for human KB cells to GI50 for multidrug-resistant P-gp expressing human KBVIN cells
In short: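 Ratio of GI50 in parental KB to GI50 in P-gp-overexpressing KB-VIN. […] KB-VIN cells were grown 7–10 days without vincristine before the assay.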

DU-145 = assay: Antiproliferative activity against human DU145 cells by sulforhodamine B assay; in short: as §1

Compound | GI50 (A549) [µM] | GI50 (KB) [µM] | GI50 [1] [µM] | RatioGI50 [2] | GI50 (DU-145) [µM]
CCN1C[C@]2(COC)[C@H](O)C[C@H](OC(C)=O)[C@]34C1[C@@](O)([C@@H](OC)[C@H]23)[C@@]1(O)C[C@H](OC)[C@H]2C[C@@H]4[C@@H]1[C@H]2O | > 20 | > 20 | > 20 | >20 | > 20
C=C1[C@H]2C[C@H]3C4N(Cc5ccccc5)C[C@]5(C)CCC[C@]46[C@H]([C@H]2O)C3(CC(=O)[C@H]56)[C@@H]1O (stereo not given in full) | > 20 | > 20 | > 20 | >20 | > 20
CC1[C@H]2C[C@@H]3C4N5C[C@]6(C)CCC[C@@]47[C@@H]6[C@@]5(O)C[C@]3([C@@H]1O)[C@H]7[C@H]2O (stereo not given in full) | > 20 | > 20 | > 20 | >20 | > 20
COC[C@]12CN(C)C3C4[C@H](OC)[C@H]1[C@@]3([C@@H](OC)C[C@H]2O)[C@@H]1C[C@@]2(O)[C@H](OC(=O)c3ccccc3)[C@@H]1[C@]4(OC)[C@@H](O)[C@@H]2OC [HOKBUSINE A] | > 20 | > 20 | > 20 | >20 | > 20
CCN1C[C@]2(COC)CC[C@H](OC(=O)c3ccc([N+](=O)[O-])cc3)[C@]34C1[C@@](O)([C@@H](OC)[C@H]23)[C@@]1(O)C[C@H](OC)[C@H]2C[C@@H]4[C@@H]1[C@H]2O | > 20 | > 20 | > 20 | >20 | > 20
C=C1[C@H]2C[C@@]3([C@@H]1O)[C@@H](C[C@@H]2O)[C@@]12C4[C@@H]3C[C@@H]1[C@@](C)(CC[C@@H]2OC(C)=O)CN4CC | > 20 | > 20 | > 20 | >20 | > 20
C=C1[C@H]2C[C@@H]3C4N5C[C@]6(C)CCC[C@@]47[C@@H]6[C@@]5(O)C[C@]3([C@@H]1O)[C@H]7[C@H]2OC(=O)C(C)(C)C | > 20 | > 20 | > 20 | >20 | > 20
CCN1C[C@]2(COC)CC[C@H](OC)[C@]34C1C([C@H](OC)[C@H]23)[C@]1(OC(C)=O)[C@H]2[C@@H](OC(=O)c3ccccc3)[C@](O)(C[C@H]24)[C@@H](OC)[C@@H]1O [DEOXYACONITINE] | > 20 | > 20 | > 20 | >20 | > 20
C=C1[C@H]2C[C@@H]3C4N5C[C@]6(C)CCC[C@@]47[C@@H]6[C@@]5(O)C[C@]3([C@@H]1O)[C@H]7[C@H]2OC(c1ccccc1)(c1ccccc1)c1ccccc1 | 6.4 | 6.6 | 5.2 | 1.3 | 6
C=C1[C@@H](O)[C@]23C[C@@H]1[C@@H](OC(=O)c1ccc(OC)cc1)C[C@H]2[C@@]12C4C3C[C@@H]1[C@@](C)(CC[C@H]2O)CN4CC | > 20 | > 20 | > 20 | >20 | > 20
C=C1[C@H]2C[C@@H]3C4N5C[C@]6(C)CCC[C@@]47[C@@H]6[C@@H]5C[C@]3([C@@H]1OC(=O)c1ccc(OC)cc1)[C@H]7[C@H]2OC(=O)c1ccc(OC)cc1 | 6.7 | 5.3 | 5.2 | 1 | 7.1
C=C1[C@H]2C[C@@H]3C4N5C[C@]6(C)CCC[C@@]47[C@@H]6[C@@H]5C[C@]3([C@@H]1O)[C@H]7[C@H]2OC(=O)c1ccccc1C(F)(F)F | > 20 | > 20 | > 20 | >20 | > 20
CCN1C[C@]2(COC)[C@H](O)C[C@H](OC)[C@@]34[C@@H]5C[C@@]6(O)[C@H](OC(=O)c7ccccc7)[C@@H]5[C@@](OC(C)=O)([C@@H]([C@H](OC)[C@H]23)[C@@H]14)[C@@H](O)[C@@H]6OC [ACONITINE] | > 20 | > 20 | > 20 | >20 | > 20
CCN1C[C@]2(COC)[C@H](O)C[C@H](O)[C@]34C1[C@@](O)([C@@H](OC)[C@H]23)[C@@]1(O)C[C@H](OC)[C@H]2C[C@@H]4[C@@H]1[C@H]2OC(=O)c1ccccc1 | > 20 | > 20 | > 20 | >20 | > 20
C=C1[C@H]2C[C@@H]3C4N5C[C@]6(C)CCC[C@@]47[C@@H]6[C@@]5(O)C[C@]3([C@@H]1OC(=O)CC)[C@H]7[C@H]2OC(=O)CC | > 20 | > 20 | > 20 | >20 | > 20
CCN1C[C@]2(C)CC[C@H](OC)[C@@]34[C@@H]5C[C@H]6[C@H](OC)[C@@H]5[C@@]5(C[C@@H]6OC)OCO[C@@]5(C(=O)[C@H]23)[C@@H]14 [PACININE] | > 20 | > 20 | > 20 | >20 | > 20
C=C1[C@H]2C[C@H]3C4N5C[C@]6(C)CCC[C@]47[C@H]([C@H]2OC(=O)c2ccc(OC)c(OC)c2)C3(C[C@]5(O)[C@H]67)[C@@H]1O | 10 | 10 | 10 | 10 | 10
C=C1[C@H]2C[C@@H]3C4N5C[C@]6(C)CCC[C@@]47[C@@H]6[C@@H]5C[C@]3([C@@H]1O)[C@H]7[C@H]2OC(=O)c1ccc(F)cc1 | > 20 | > 20 | > 20 | >20 | > 20
C=C1[C@H]2C[C@@H]3C4N5C[C@]6(C)CCC[C@@]47[C@@H]6[C@@]5(OC(=O)c4ccc(OC)c(OC)c4)C[C@]3([C@@H]1O)[C@H]7[C@H]2OC(=O)c1ccc(OC)c(OC)c1 | 10 | 10 | 10 | 10 | 10
C=C1[C@H]2C[C@H]3C4N5C[C@]6(C)CCC[C@]47[C@H]([C@H]2O)C3(C[C@]5(OC(=O)/C=C/c2ccccc2)[C@H]67)[C@@H]1O | > 20 | > 20 | > 20 | >20 | > 20
C=C1[C@H]2C[C@H]3C4N5C[C@]6(C)CCC[C@]47[C@H]([C@H]2OC(=O)c2ccc(OC)cc2)C3(C[C@]5(O)[C@H]67)[C@@H]1O | 10 | 10 | 10 | 10 | 10
COC[C@]12CN(C)C3[C@@H]4[C@H](OC)[C@H]1[C@@]3([C@@H](OC)C[C@H]2OC(C)=O)[C@@H]1C[C@@]2(O)[C@H](OC(=O)c3ccccc3)[C@@H]1[C@]4(OC(C)=O)[C@@H](O)[C@@H]2OC | > 20 | > 20 | > 20 | >20 | > 20
C=C1[C@H]2C[C@@H]3C4N5C[C@]6(C)CCC[C@@]47[C@@H]6[C@@H]5C[C@]3([C@@H]1OC(=O)/C=C/c1cccc(C(F)(F)F)c1)[C@H]7[C@H]2OC(=O)/C=C/c1cccc(C(F)(F)F)c1 | 5.5 | 4.1 | 3.1 | 1.3 | 6.2
C=C1[C@H]2C[C@@H]3C4N5C[C@]6(C)CCC[C@@]47[C@@H]6[C@@]5(OC(=O)c4ccc(OC)cc4)C[C@]3([C@@H]1O)[C@H]7[C@H]2OC(=O)c1ccc(OC)cc1 | > 20 | > 20 | > 20 | >20 | > 20
C=C1[C@H]2C[C@@H]3C4N5C[C@]6(C)CCC[C@@]47[C@@H]6[C@@H]5C[C@]3([C@@H]1OC(=O)c1ccccc1)[C@H]7[C@H]2O | > 20 | > 20 | > 20 | >20 | > 20
C=C1[C@H]2C[C@@H]3C4N5C[C@]6(C)CCC[C@@]47[C@@H]6[C@@H]5C[C@]3([C@@H]1OC(=O)c1ccc(F)cc1)[C@H]7[C@H]2OC(=O)c1ccc(F)cc1 | 8.1 | 5.2 | 7.1 | 0.73 | 6.8
C=C1[C@H]2C[C@H]3C4N5C[C@]6(C)CCC[C@]47[C@H]([C@H]2O)C3(C[C@]5(O)[C@H]67)[C@@H]1O [PSEUDOKOBUSINE] | > 20 | > 20 | > 20 | >20 | > 20
C=C1[C@H]2C[C@@H]3C4N5C[C@]6(C)CCC[C@@]47[C@@H]6[C@@]5(O)C[C@]3([C@@H]1OC(=O)/C=C/c1ccccc1)[C@H]7[C@H]2O | > 20 | > 20 | > 20 | >20 | > 20
C=C1[C@H]2C[C@@]3(C4C[C@@H]5C6(C)CCC7O[C@H]6N(CC)C4C75[C@@H]3C[C@@H]2O)[C@@H]1O | > 20 | > 20 | > 20 | >20 | > 20
